Measured values as given in ChEMBL document CHEMBL5696442, “Discovery of type II inhibitors of TGFβ-activated kinase 1 (TAK1) and mitogen-activated protein kinase kinase kinase kinase 2 (MAP4K2)” (J Med Chem, 2015).
Active and inactive are the calls of the source. The rule behind the calls is not given here.

Assays:
[1] = target: Rho-associated protein kinase 1 (Homo sapiens) (UniProt Q13464); experiment: Inhibition of ROCK1 in human Huh-7 cells at 1 uM by KiNativ Profiling analysis relative to control; assay type: cell-based
[2] = target: T1, Mitogen-activated protein kinase kinase kinase 5 (Homo sapiens) (UniProt Q99683); experiment: Inhibition of MAP3K5 Lys1 labeling site harbouring IAIKEIPER in human A-375 cells at 5 uM by KiNativ Profiling analysis relative to control; assay type: cell-based
T1 sequence (whole entry): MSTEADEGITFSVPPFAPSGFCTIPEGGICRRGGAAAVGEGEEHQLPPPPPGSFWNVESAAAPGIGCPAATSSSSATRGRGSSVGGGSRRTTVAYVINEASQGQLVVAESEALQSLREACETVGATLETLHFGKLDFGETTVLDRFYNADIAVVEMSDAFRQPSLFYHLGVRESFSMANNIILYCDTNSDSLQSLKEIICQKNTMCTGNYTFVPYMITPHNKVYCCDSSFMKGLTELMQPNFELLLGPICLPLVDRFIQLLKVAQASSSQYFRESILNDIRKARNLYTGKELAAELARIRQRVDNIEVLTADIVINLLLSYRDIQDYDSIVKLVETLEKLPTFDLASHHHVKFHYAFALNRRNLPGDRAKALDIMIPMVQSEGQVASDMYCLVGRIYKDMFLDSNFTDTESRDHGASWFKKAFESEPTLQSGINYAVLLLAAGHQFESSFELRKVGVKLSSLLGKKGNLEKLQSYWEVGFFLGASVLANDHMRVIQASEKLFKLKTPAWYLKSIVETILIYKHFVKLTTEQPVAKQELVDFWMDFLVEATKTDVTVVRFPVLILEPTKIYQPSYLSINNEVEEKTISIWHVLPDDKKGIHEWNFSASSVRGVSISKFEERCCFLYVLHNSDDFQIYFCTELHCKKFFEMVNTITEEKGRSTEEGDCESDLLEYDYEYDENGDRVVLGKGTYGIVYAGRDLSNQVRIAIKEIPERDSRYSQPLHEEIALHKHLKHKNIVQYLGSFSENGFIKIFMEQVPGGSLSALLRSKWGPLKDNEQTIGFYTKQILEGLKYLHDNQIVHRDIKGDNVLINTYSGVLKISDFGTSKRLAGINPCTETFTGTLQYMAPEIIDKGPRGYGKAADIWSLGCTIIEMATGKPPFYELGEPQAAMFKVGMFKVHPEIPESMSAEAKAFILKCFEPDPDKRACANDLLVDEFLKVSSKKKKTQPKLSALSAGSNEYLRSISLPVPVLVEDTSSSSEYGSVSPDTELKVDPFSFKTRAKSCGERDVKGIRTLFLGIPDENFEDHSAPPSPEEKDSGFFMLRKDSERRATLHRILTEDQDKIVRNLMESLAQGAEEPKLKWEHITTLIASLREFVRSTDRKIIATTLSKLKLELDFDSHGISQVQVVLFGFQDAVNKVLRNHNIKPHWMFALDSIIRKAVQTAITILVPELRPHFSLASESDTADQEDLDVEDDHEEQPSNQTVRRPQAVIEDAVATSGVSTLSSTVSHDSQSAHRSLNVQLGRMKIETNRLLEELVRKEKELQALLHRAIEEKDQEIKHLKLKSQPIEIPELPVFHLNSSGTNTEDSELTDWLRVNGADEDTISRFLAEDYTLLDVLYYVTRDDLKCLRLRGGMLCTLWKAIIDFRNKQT

[3] = target: Mitogen-activated protein kinase 6 (Homo sapiens) (UniProt Q16659); experiment: Inhibition of ERK3 (unknown origin) at 10 uM by Ambit Kinomescan binding assay
[4] = target: Phosphatidylinositol 4,5-bisphosphate 3-kinase catalytic subunit alpha isoform (Homo sapiens) (UniProt P42336); experiment: Inhibition of PIK3CA (unknown origin) at 10 uM by Ambit Kinomescan binding assay
[5] = target: Ribosomal protein S6 kinase alpha-5 (Homo sapiens) (UniProt O75582); experiment: Inhibition of MSK1 domain1 ATP Loop labeling site in human Huh-7 cells at 1 uM by KiNativ Profiling analysis relative to control; assay type: cell-based
[6] = target: Serine/threonine-protein kinase 10 (Homo sapiens) (UniProt O94804); experiment: Inhibition of LOK Lys2 labeling site in human Huh-7 cells at 1 uM by KiNativ Profiling analysis relative to control; assay type: cell-based
[7] = test system: Tyrosine-protein kinase ABL1 (Homo sapiens), P00519 [H396P]; experiment: Inhibition of nonphosphorylated ABL1 H396P mutant (unknown origin) at 1 uM by Ambit Kinomescan binding assay relative to control
[8] = target: T2, Myotonin-protein kinase (Homo sapiens) (UniProt Q09013); experiment: Inhibition of DMPK (unknown origin) at 1 uM by Ambit Kinomescan binding assay relative to control; values are per cent of control
T2 sequence (whole entry): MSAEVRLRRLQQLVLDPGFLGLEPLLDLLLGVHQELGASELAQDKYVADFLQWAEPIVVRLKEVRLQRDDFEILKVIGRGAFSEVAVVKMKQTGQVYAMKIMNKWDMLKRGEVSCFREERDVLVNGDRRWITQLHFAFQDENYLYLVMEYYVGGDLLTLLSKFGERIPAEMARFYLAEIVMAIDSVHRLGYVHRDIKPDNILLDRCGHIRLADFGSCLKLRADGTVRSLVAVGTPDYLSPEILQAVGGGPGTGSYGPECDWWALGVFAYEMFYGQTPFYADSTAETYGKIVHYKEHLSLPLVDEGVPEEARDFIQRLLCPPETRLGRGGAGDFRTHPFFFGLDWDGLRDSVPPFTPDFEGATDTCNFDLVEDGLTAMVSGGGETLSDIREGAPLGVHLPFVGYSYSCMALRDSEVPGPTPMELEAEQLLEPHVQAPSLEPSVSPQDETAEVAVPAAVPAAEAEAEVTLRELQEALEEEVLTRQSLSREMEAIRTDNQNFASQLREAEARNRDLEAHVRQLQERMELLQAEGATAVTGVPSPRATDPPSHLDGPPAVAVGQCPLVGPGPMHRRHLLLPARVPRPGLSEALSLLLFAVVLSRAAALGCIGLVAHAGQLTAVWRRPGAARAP

[9] = target: Serine/threonine-protein kinase VRK2 (Homo sapiens) (UniProt Q86Y07); experiment: Inhibition of VRK2 (unknown origin) at 1 uM by Ambit Kinomescan binding assay relative to control
[10] = target: Cyclin-dependent kinase 17 (Homo sapiens) (UniProt Q00537); experiment: Inhibition of PCTAIRE2 Lys1 labeling site harbouring SKLTENLVALKEIRLEHEEGAPCTAIR in human A-375 cells at 0.05 uM by KiNativ Profiling analysis relative to control; assay type: cell-based
[11] = target: Protein kinase C theta type (Homo sapiens) (UniProt Q04759); experiment: Inhibition of PRKCQ (unknown origin) at 1 uM by Ambit Kinomescan binding assay relative to control
Outline: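 In vitro ATP-site competition binding assay against a panel of over 420 kinases (KinomeScan), with compound tested at 10 or 1 μM.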

[12] = target: STE20/SPS1-related proline-alanine-rich protein kinase (Homo sapiens) (UniProt Q9UEW8); experiment: Inhibition of STK39 (unknown origin) at 1 uM by Ambit Kinomescan binding assay relative to control

Serine/threonine-protein kinase VRK2 (Homo sapiens), sequence (Q86Y07 whole entry): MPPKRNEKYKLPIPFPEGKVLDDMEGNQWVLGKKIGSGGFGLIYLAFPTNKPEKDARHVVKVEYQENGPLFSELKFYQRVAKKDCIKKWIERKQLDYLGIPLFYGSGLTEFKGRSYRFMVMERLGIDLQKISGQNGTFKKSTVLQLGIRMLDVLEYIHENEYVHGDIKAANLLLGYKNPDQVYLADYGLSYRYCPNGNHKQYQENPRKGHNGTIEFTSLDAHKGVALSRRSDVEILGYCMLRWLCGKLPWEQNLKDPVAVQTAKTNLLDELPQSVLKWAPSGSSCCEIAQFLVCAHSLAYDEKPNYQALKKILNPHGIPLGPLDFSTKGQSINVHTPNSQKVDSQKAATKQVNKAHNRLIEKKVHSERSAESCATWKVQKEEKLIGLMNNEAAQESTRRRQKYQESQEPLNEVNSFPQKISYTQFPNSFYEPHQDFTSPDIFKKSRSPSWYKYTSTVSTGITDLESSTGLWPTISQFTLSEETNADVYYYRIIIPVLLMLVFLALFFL
Ribosomal protein S6 kinase alpha-5 (Homo sapiens), sequence (O75582 whole entry, looked up, the tested form may be a part): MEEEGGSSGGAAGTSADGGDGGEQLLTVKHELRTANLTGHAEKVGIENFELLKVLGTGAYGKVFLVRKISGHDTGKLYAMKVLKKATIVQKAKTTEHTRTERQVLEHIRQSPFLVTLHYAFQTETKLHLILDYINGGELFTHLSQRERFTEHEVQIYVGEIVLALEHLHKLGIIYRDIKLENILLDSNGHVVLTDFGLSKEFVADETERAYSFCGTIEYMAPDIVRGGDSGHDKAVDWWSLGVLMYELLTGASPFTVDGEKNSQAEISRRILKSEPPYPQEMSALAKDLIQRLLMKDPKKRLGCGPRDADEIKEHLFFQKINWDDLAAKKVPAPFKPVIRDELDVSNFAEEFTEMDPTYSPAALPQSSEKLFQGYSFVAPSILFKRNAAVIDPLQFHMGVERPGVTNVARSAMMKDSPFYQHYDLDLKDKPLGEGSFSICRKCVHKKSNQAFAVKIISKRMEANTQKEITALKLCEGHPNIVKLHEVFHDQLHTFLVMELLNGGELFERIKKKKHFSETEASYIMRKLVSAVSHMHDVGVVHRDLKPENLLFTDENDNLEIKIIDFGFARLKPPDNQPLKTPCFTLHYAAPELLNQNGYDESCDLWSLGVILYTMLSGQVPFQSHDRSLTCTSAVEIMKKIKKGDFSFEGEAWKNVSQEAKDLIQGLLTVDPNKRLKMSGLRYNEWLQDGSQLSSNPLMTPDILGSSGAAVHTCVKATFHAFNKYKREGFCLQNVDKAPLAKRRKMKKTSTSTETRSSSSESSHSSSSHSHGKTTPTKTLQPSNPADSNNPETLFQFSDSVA
Rho-associated protein kinase 1 (Homo sapiens), sequence (Q13464 2-1354 limits assumed): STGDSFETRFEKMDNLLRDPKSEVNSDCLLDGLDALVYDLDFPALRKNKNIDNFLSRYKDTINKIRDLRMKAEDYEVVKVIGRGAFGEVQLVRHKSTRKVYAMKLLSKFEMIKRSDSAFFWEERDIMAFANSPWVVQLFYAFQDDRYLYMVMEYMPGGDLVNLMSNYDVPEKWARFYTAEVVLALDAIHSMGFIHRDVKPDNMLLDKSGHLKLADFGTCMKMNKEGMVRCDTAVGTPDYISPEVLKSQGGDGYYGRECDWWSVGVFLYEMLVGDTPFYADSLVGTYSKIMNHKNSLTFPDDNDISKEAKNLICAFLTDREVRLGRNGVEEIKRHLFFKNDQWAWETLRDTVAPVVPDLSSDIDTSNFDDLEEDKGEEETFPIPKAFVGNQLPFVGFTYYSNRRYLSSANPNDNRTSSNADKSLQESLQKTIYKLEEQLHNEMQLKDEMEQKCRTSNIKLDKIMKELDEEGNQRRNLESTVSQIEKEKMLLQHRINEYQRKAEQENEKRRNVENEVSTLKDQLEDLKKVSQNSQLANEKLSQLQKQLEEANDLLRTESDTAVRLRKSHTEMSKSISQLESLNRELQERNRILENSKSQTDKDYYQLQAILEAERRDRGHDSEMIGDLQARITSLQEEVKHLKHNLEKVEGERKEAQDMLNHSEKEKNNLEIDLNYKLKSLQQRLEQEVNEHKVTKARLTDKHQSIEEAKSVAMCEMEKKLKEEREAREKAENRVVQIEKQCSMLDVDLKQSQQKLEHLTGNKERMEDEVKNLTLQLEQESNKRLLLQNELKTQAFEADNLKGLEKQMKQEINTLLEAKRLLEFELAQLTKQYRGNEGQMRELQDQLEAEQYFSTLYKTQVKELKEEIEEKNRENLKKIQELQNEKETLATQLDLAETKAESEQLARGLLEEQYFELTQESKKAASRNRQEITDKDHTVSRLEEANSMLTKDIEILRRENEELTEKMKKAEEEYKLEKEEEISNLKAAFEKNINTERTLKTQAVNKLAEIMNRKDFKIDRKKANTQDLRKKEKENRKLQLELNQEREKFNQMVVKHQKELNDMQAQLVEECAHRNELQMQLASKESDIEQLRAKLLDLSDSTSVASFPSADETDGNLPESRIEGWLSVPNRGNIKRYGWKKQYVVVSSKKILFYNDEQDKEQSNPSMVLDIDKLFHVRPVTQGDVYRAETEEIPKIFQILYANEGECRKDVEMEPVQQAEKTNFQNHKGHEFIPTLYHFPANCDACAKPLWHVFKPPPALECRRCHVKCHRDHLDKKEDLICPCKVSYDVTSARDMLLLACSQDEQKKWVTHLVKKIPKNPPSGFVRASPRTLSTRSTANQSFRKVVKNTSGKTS
Mitogen-activated protein kinase 6 (Homo sapiens), sequence (Q16659 whole entry, canonical isoform): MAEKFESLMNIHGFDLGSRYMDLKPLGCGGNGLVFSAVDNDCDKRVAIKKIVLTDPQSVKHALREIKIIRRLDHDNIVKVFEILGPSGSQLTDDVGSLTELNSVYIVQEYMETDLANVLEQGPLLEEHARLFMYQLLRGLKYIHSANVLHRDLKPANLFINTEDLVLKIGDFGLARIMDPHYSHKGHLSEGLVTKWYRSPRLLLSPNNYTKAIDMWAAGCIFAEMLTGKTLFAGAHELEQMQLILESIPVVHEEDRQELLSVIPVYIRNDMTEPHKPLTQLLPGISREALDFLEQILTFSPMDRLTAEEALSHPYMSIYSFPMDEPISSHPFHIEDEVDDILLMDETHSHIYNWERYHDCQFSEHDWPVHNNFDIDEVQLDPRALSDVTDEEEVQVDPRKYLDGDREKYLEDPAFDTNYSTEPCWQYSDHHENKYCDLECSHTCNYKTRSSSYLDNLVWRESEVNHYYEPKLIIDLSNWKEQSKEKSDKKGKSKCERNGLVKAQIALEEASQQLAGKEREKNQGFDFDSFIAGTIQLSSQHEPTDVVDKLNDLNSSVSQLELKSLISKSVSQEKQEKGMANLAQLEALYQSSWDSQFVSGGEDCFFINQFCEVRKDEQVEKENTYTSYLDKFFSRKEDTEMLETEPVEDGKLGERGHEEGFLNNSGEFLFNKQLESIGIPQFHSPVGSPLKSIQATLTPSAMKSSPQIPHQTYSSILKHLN
Phosphatidylinositol 4,5-bisphosphate 3-kinase catalytic subunit alpha isoform (Homo sapiens), sequence (P42336 whole entry, the tested form may be a part, canonical isoform): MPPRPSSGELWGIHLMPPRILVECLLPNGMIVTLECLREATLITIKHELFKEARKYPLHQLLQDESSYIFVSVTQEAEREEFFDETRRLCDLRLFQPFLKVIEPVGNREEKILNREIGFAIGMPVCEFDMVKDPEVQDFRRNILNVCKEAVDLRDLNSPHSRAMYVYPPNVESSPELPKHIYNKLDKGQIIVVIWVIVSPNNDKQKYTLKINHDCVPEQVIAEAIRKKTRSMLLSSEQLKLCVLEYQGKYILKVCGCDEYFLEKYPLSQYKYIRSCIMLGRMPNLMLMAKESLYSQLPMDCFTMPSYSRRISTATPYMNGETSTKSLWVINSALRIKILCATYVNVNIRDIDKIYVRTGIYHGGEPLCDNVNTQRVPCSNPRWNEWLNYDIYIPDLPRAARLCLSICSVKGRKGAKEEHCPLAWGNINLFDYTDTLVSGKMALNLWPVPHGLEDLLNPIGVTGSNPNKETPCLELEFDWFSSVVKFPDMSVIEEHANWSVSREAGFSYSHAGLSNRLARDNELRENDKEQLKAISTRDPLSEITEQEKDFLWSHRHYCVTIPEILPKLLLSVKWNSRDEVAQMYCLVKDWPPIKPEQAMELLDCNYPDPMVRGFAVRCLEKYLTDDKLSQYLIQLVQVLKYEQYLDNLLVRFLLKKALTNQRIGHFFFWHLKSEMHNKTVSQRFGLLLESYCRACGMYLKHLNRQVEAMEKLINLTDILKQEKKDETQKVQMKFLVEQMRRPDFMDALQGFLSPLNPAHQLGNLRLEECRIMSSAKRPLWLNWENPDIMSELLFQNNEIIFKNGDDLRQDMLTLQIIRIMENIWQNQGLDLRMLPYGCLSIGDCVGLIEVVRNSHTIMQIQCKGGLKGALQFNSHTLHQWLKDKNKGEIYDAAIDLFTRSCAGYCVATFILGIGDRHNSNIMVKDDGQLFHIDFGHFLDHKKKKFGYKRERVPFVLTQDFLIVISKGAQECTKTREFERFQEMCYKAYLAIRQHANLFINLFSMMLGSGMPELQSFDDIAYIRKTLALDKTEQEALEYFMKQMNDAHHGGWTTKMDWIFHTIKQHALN
Cyclin-dependent kinase 17 (Homo sapiens), sequence (Q00537 whole entry, looked up): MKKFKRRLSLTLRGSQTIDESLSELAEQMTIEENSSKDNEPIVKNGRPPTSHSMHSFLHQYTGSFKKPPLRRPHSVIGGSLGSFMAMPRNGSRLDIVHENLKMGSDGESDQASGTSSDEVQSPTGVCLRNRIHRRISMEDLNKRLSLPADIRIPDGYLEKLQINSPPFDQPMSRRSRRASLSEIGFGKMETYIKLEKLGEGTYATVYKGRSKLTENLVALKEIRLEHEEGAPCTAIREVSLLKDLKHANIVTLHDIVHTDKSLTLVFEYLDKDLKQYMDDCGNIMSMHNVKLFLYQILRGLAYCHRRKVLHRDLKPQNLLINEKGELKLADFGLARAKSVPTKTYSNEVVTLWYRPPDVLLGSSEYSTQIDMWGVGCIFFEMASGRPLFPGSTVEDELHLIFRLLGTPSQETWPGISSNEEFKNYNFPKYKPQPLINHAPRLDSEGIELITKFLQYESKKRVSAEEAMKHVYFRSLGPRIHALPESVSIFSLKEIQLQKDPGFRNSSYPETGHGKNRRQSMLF

**Q.** For `CCN1CCN(Cc2ccc(NC(=O)c3ccc(C)c(Oc4ccnc5[nH]ccc45)c3)cc2C(F)(F)F)CC1`, which inhibition [1] is on record?
**A.** The inhibition was -5.5%.

**Q.** What about the inhibition [2] of the same compound?
**A.** The inhibition was -0.6%.

**Q.** And the inhibition [3]?
**A.** The inhibition was “inactive”.

**Q.** And the inhibition [4]?
**A.** The inhibition was “inactive”.

**Q.** Which inhibition [5] does the source give for `CNc1cc(Oc2cc(C(=O)Nc3cc(N4CCN(C)CC4)cc(C(F)(F)F)c3)ccc2C)ncn1` here?
**A.** Its inhibition is 11.5%.

**Q.** What about the inhibition [6] of the same compound?
**A.** The inhibition was 19%.

**Q.** For `CCN1CCN(Cc2ccc(NC(=O)c3ccc(C)c(/C=C/c4cnc5[nH]ccc5c4OC)c3)cc2C(F)(F)F)CC1`, which inhibition [7] is on record?
**A.** Its inhibition is 0%.

**Q.** What about the residual activity [8] of the same compound?
**A.** Its residual activity is 100%.

**Q.** And the inhibition [9]?
**A.** The inhibition was 100%.

**Q.** And the inhibition [10]?
**A.** The inhibition was 2.7%.

**Q.** What about the inhibition [11] of the same compound?
**A.** Its inhibition is 83%.

**Q.** And the inhibition [12]?
**A.** The inhibition was 70%.
